Assay outcomes from PubChem.
Shown are actives, neighbours in structure and some others; about 3% of the full set was active somewhere.
Kir21 inh = inhibitors of mouse Kir2.1 inward-rectifier potassium channel | P35561 | HEK293-Kir2.1, FluxOR thallium flux fluorescence; hits give low values | B-score at 10 µM | 310,000 tested, 0.85% active;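 active = fluorescence ratio B-score at or below minus 3 SD of library scores, with starting-brightness B-score within 2 SD, cut at about -4.2 in these data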;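 also: channel flux triggered by added potassium and thallium sulfate stimulus; B-score of peak minus minimum fluorescence over baseline after thallium stimulus; more negative B-score means stronger Kir2.1 block with less thallium influx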
TRPC4 block = TRPC4 (mouse) channel inhibition; Q9QUQ5; B-score at 10 µM; 300,000 tested, 0.39% active; AID 2247; HEK293 TRPC4beta/mu-opioid, DAMGO-evoked Fluo4 calcium flux; hits give low values;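 active = B-score over 3 SD under the library average, no early fluorescence shift, positive overall ratio signal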
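Assay system: HEK293 cells with stable TRPC4beta plus mu-opioid receptor expression; Probe or stimulus: DAMGO in two steps, submaximal then maximal; Dosing: single-point compound dosing; Measured by: Fluo4 calcium-dye fluorescence, kinetic read; Read-out basis: B score from integrated Fluo4 fluorescence ratio.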
TRPC6 activator = activates the mouse TRPC6 cation channel. HEK293-TRPC6 membrane potential dye fluorescence; hits give high values. B-score at 10 µM. Q61143. 310,000 tested, 0.13% active;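 active = B-score of the integrated fluorescence ratio above library mean plus 3 SD, and starting fluorescence ratio within library mean plus 5 SD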;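 also: higher score means more depolarization so channel activation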
Target sequence (Q61143 whole entry, looked up): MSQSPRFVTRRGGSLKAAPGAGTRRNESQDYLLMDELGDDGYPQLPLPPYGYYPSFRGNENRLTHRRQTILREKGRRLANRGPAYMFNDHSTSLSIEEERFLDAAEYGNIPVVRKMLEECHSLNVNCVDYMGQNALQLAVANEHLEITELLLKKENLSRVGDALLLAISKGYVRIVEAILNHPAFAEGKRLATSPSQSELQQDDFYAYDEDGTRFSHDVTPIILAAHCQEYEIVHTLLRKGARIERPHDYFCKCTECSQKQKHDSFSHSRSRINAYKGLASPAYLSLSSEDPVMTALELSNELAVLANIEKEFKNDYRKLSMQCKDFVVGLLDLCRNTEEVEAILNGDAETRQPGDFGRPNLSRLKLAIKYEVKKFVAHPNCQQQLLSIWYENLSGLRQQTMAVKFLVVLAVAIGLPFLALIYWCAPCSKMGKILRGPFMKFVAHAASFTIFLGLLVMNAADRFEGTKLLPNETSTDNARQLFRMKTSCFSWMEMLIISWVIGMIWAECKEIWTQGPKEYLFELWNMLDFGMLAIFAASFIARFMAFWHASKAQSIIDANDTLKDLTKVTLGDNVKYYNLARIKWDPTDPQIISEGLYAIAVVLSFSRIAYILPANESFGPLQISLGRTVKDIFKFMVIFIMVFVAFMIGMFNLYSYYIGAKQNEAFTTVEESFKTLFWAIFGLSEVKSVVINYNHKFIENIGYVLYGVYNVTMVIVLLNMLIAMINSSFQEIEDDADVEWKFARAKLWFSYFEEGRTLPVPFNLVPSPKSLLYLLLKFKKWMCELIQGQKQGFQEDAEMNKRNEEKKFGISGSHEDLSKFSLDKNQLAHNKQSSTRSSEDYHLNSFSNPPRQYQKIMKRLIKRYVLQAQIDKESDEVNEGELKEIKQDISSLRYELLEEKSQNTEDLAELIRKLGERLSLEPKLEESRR
TRPC4 agonist = TRPC4 (mouse) channel activation; B-score at 10 µM; AID 2237; Q9QUQ5; 310,000 tested, 0.49% active; HEK293 TRPC4beta/mu-opioid, Fluo4 calcium fluorescence; hits give high values;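 active = B-score above 5 SD of library B-scores, and initial fluorescence ratio not above library mean plus 5 SD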;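 also: positive B-score marks a calcium rise read as TRPC4 activation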
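Test system: HEK293 cells stably co-expressing mouse TRPC4beta and mu-opioid receptor | Schedule: Fluo4 dye loading 45 min at room temperature, 110 s recording | Measured by: Kinetic Fluo4 calcium fluorescence, 5 s baseline at 1 Hz | Evaluation: B score of integrated ratio | Controls: Buffer (low) and maximal DAMGO (high)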
TRPC4 PAM = TRPC4 (mouse) allosteric potentiation. HEK293 TRPC4beta/mu-opioid, DAMGO EC20, Fluo-4 Ca2+ flux; hits give high values. B-score at 10 µM. 310,000 tested, 0.42% active. AID 2227;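 active = B-score of calcium response area above 5 SD of library B-scores, with initial fluorescence ratio within 5 SD of library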;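 also: B-score of integrated fluorescence ratio over time as area under calcium response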
TRPC6 inh = blocks the mouse TRPC6 cation channel; Q61143; B-score at 10 µM; 310,000 tested, 1.1% active; HEK293-TRPC6, membrane potential dye, ACh-evoked depolarization; hits give low values;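 active = B-score under library mean minus 3 SD, initial fluorescence not abnormally high, positive integrated signal ratio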;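 also: B-score derived from integrated fluorescence ratio over the kinetic read; more negative B-score means stronger inhibition of depolarization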
TRPC4 sel inh 2 = mouse TRPC4 off-target activity of TRPC6 inhibitors, second screen | shares compounds with TRPC6 inh | HEK293 TRPC4/MOR, membrane potential dye fluorescence; channel activated by saturating DAMGO dose | inhibition, % at 10 µM | 920 tested, 42% active | AID 2776;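 active = compounds whose fluorescence signal differed from control wells by over 3 SD, either direction, in both duplicate plates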
TRPC4 spec = selectivity of TRPC6 inhibitors: effect on mouse TRPC4. shares compounds with TRPC6 inh. HEK293 TRPC4/mu-opioid, membrane potential fluorescence. activity change, negative = inhibition, % at 10 µM. 920 tested, 61% active. AID 2777;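 active = rise or fall in signal beyond 3 SD of buffer-only wells in both replicate plates, either sign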;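 also: integrated kinetic ratio of fluorescence range over baseline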
HEK293 MPD ctr 2-1 = second counter-screen for TRPC6 inhibitors: parental HEK293 cells. shares compounds with TRPC6 inh. parental HEK293 membrane potential dye fluorescence; maximal acetylcholine challenge after compound addition. signal change vs control, % at 10 µM. 920 tested, 31% active. AID 2779;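 active = membrane potential signal moving either way by over 3 SD of the maximum-effect control, in both duplicate plates, meaning non-specific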
HEK293 MPD ctr-1 = counter-screen for TRPC6 inhibitors: effect in parental HEK293 cells; shares compounds with TRPC6 inh; parental HEK293 membrane potential dye fluorescence; membrane potential signal change, % at 10 µM; 920 tested, 60% active; AID 2780;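 active = membrane potential signal shifting up or down by more than 3 SD of buffer-only wells, on both duplicate plates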
HEK293 MPD ctr-2 = counter-screen for TRPC6 modulators: effect in parental HEK293 cells | membrane potential dye fluorescence | shares compounds with TRPC6 inh | membrane potential signal change, % at 10 µM | 2,400 tested, 51% active;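 active = membrane potential signal moves up or down beyond 5 SD from buffer-only wells, on both duplicate plates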
HEK293 MPD ctr 2-2 = second counter-screen for TRPC6 modulators: effect in parental HEK293 cells | inhibition, % at 10 µM | membrane potential dye fluorescence; after compound, maximal acetylcholine stimulation | shares compounds with TRPC6 inh | AID 488926 | 2,400 tested, 14% active;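 active = membrane potential signal drops by more than 5 SD from the mean control signal, in both duplicate plates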;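 also: plate controls were acetylcholine ECmax control wells for no effect and buffer only wells for full effect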
TRPC4/MOR mod = selectivity of TRPC6 modulators against mouse TRPC4; HEK293 TRPC4/mu-opioid, membrane potential fluorescence; shares compounds with TRPC6 inh; 2,400 tested, 69% active; percent change from control (negative = decrease, positive = increase), % at 10 µM;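 active = membrane potential signal moved up or down beyond 5 SD of buffer control wells, in both duplicate plates, actives on both sides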;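 also: plate controls were assay buffer wells for no effect and DAMGO maximal-effect wells for full effect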
TRPC4/MOR inh 2 = second selectivity test of TRPC6 modulators against mouse TRPC4 | shares compounds with TRPC6 inh | HEK293 TRPC4/mu-opioid, membrane potential dye fluorescence; stimulated with maximal-effect DAMGO | inhibition, % at 10 µM | 2,400 tested, 55% active | AID 488928;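 active = drop in membrane potential signal beyond 5 SD of the control wells in both duplicate plates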;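 also: TRPC4 counter screen for TRPC6 hits run under conditions tuned for TRPC6 not TRPC4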
TRPC6 block conf = mouse TRPC6 inhibitor confirmation; shares compounds with TRPC6 inh; HEK293-TRPC6, membrane potential dye, ACh-evoked depolarization; inhibition, % at 10 µM; 3,300 tested, 43% active; AID 488960;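 active = fluorescence ratio falls more than 5 SD below the full-stimulation control mean, in both duplicate runs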;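 also: integrated fluorescence ratio of peak minus minimum over baseline after agonist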
TRPC6 act conf = mouse TRPC6 activator confirmation; 2,800 tested, 11% active; AID 488961; activation, % at 10 µM; HEK293-TRPC6 membrane potential dye fluorescence, FDSS; shares compounds with TRPC6 inh;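 active = ratio signal rise beyond 5 SD above unstimulated control wells' mean, seen in both duplicate runs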;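 also: plate controls were buffer EC0 wells for no effect and acetylcholine ECmax response for full effect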
Starred values were filed as active, the others as inactive; i = inactive; x = not tested or not shown.

SMILES	Kir21 inh	TRPC4 block	TRPC6 activator	TRPC4 agonist	TRPC4 PAM	TRPC6 inh	HEK293 MPD ctr-2	HEK293 MPD ctr 2-2	TRPC4/MOR mod	TRPC4/MOR inh 2	TRPC6 block conf	TRPC6 act conf	others
Cc1ccccc1OCC(=O)NCCC1=CCCCC1	-5.4*	i	i	i	i	-5.7*	i	i	14%*	i	i	i
c1ccc2c(c1)CCN(c1ncnc3c1[nH]c1ccccc13)C2	-0.95	i	i	86*	i	-5.7*	i	i	i	63%*	i	i
CC(C)CN=c1cc(-c2ccccc2)oc2ccc(Cl)cc12	0.22	i	i	i	i	-7.4*	x	x	x	x	i	i	TRPC4 sel inh 2=76%*;TRPC4 spec=-14%*;HEK293 MPD ctr 2-1=i;HEK293 MPD ctr-1=-268%*
CCOC(=O)/C=C1\SCC(=O)N1CC(=O)NC(C)c1ccc(F)cc1 (stereo not drawn)	0.38	i	i	i	i	i	x	x	x	x	x	x
CCCCCNc1nc(N2CCCC2)c2c(c1C#N)CCN(C)C2	-3.5	i	i	i	i	-6.6*	x	x	x	x	71%*	i	TRPC4 sel inh 2=41%*;TRPC4 spec=-22%*;HEK293 MPD ctr 2-1=i;HEK293 MPD ctr-1=-272%*
CC(=O)Nc1c(C)ccc(CNC(=O)COc2cc(C)ccc2C)c1C	-1.5	i	i	i	i	i	x	x	x	x	x	x
COC(=O)Cc1sc(-c2ccccn2)nc1-c1ccccc1	0.44	i	i	i	i	-5.7*	i	i	12%*	i	i	i
Cc1ccc2nc(-c3ccccn3)cc(C(=O)NCCc3ccc(F)cc3)c2c1	1.3	i	i	i	i	i	x	x	x	x	x	x
CC(=O)NCCc1nc2ccccc2n1Cc1cc(C)ccc1C	0.92	i	i	i	i	-5.1*	i	i	17%*	i	i	i
COC(=O)c1cc(C)sc1NC(=O)CSc1ncccn1	-1.1	i	i	i	i	i	x	x	x	x	x	x
CCCOc1ccc(Oc2ccc(S(=O)(=O)N3CCN(C)CC3)cn2)cc1	0.09	i	i	i	i	i	x	x	x	x	x	x
CCN(Cc1ccncc1)C(=O)C(CO)c1ccccc1 (stereo not drawn)	1.9	i	i	i	i	-5.7*	i	66%*	i	i	82%*	i
Cc1cc(C)cc(N(CC(=O)NC(C)(C)C)C(=O)CNC(=O)c2cccs2)c1	0.15	i	i	i	i	-5.4*	i	i	i	i	i	i
Cc1cc2oc3cc(NCCC4CCCN4C)ccc3c(=O)c2cc1C (stereo not drawn)	-0.78	i	i	i	i	-5.9*	i	84%*	-11%*	76%*	50%*	i
CCC(=O)N1c2ccccc2NC2=C(C(=O)CC(C)(C)C2)C1c1ccc(O)c(OC)c1 (stereo not drawn)	0.59	i	i	i	i	i	x	x	x	x	x	x
Cc1ccc(NC(=O)C2CCCN2C(=O)OCc2ccccc2)cc1F (stereo not drawn)	0.25	i	i	i	i	i	x	x	x	x	x	x
O=C(COc1ccccc1-c1ccccc1)N/N=C/c1cccc2ccccc12	-0.57	i	i	i	i	i	x	x	x	x	x	x
COc1ccc(C2C(C#N)=C(N)Oc3cc(O)ccc32)cc1Cl (stereo not drawn)	-2.9	i	i	i	i	i	x	x	x	x	x	x
CC(C)Oc1cccc(C(=O)NC(=S)Nc2ccc(N3CCN(C)CC3)cc2)c1	1.1	i	i	i	16*	-6.3*	i	i	i	62%*	42%*	i
O=S(=O)(Nc1nc2ccccc2nc1Nc1ccc(N2CCOCC2)cc1)c1cc(Cl)ccc1Cl	1.2	i	i	i	i	-6.7*	x	x	x	x	i	i	TRPC4 sel inh 2=78%*;TRPC4 spec=-10%*;HEK293 MPD ctr 2-1=i;HEK293 MPD ctr-1=-241%*
COc1cc2[nH]c(=S)n(CCN3CCOCC3)c(=O)c2cc1OC	-0.63	i	i	i	i	i	x	x	x	x	x	x
CCOC(=O)N1CCN(c2nc(-c3ccc(F)cc3)cs2)CC1	0.79	i	i	i	i	i	x	x	x	x	x	x
Cc1cc(NC(=O)CSc2c3c(nc4ccccc24)CCC3)no1	0.14	i	i	i	i	i	x	x	x	x	x	x
N=c1c(C(=O)NCc2ccc(F)cc2)cc2c(=O)n3ccccc3nc2n1CC1CCCO1 (stereo not drawn)	-0.24	i	i	i	i	-6.7*	i	i	-38%*	54%*	59%*	i
Cc1ccc(N2CCN(S(=O)(=O)c3ccc(Cl)s3)CC2C)cc1 (stereo not drawn)	-0.09	i	i	i	i	i	x	x	x	x	x	x
CCN(CC)CCNC(=O)c1ccc(NC(=O)c2ccc(Cl)c(S(=O)(=O)N3CCCCCC3)c2)cc1	0.01	i	i	i	i	-6*	113%*	76%*	12%*	i	42%*	x
CCN(CC)CCn1c2c(c(SCC(=O)Nc3cc(OC)cc(OC)c3)nc1=O)CCC2	-2.3	i	i	i	i	i	x	x	x	x	x	x
N=c1n(Cc2ccccc2)c2ccccc2n1CC(O)COc1ccccc1 (stereo not drawn)	-7.1*	i	i	56*	i	-9.9*	x	x	x	x	63%*	x	TRPC4 sel inh 2=-6.5%*;TRPC4 spec=56%*;HEK293 MPD ctr 2-1=i;HEK293 MPD ctr-1=14%*
